# Results: paper PMC11375721 (ACS Omega, 2024)
# How the values were obtained:
# [1] = tested on: A549-PDL1 cells; test: Cellular uptake and internalization; type: cell-based
# Procedure, shortened: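 A549 cells stably transfected with PD-L1 by lentiviral infection, grown in RPMI-1640 with 15% FBS at 37 °C, 5% CO2. Cells were incubated with in vitro ligated [18F]Tz-TCO-antibody for 30, 60, 120 and 180 min at 37 °C, then washed twice in ice-cold PBS. Surface activity was stripped with glycine HCl (1 mol/L, pH 2.2) for 10 min at 37 °C. The lysate gave the internalized fraction; washes plus lysate gave total uptake, γ-counted. Three experiments, each in triplicate.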
# [2] = target: PD-L1 (Homo sapiens, UniProt Q9NZQ7); test: Saturation binding on A549-PDL1 cells; conditions: 37 °C, 1 h
# Chain of PD-L1 (Q9NZQ7 19-290): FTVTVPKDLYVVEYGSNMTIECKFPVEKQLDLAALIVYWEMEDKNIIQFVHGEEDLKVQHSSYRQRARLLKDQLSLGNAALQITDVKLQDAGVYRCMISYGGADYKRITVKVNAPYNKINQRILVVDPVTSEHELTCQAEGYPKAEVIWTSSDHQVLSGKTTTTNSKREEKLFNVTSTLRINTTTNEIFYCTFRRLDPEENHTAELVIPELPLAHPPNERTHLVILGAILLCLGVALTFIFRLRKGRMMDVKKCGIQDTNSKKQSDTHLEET
# Procedure, shortened: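 Antibody-TCO was ligated with [18F]Tz in PBS (pH 7) at room temperature, and the purified conjugate was added at 0.08–10 nM to A549-PDL1 cells (2 × 10^5/well) for 1 h at 37 °C. Nonspecific binding used 100-fold excess unlabeled antibody added 1 h beforehand. Cell-bound activity was γ-counted. Each condition was run in triplicate, and Kd came from one-site specific-binding nonlinear regression.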
# [3] = tested on: A549-PDL1 xenografts; test: In vivo pretargeting biodistribution; set-up: species or system mice; conditions: 1 h after [^18F]PEG12-Tz; for A549-PDL1 tumor uptake / blood uptake / bone uptake / brain uptake / gall bladder uptake / heart uptake / intestine uptake / kidney uptake / liver uptake / lung uptake / muscle uptake / spleen uptake / stomach uptake / tumor/blood / tumor/muscle: n = 3; for tumor/blood / tumor/muscle: biodistribution
# Procedure, shortened: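 Male BALB/c nude mice (4–6 weeks, 13–18 g) received 5 × 10^6 A549-PDL1 and A549 cells in PBS subcutaneously behind the right armpit and were used once tumors reached 5–10 mm. Durvalumab-TCO or atezolizumab-TCO (300 μg in 150 μL PBS) was given i.v. by tail vein. After 24, 48 or 72 h, [18F]PEG12-Tz (1.85 MBq) was given i.v. Mice were killed 1 h later, and organs were weighed, γ-counted and expressed as %ID/g; n = 3. Controls: radioligand alone; blocking by co-injection of 50-fold molar excess atezolizumab plus 50 μg unlabeled tetrazine.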
# [4] = tested on: A549-PDL1 xenografts; test: Pretargeted micro-PET/CT imaging; type: in vivo, mice; conditions: for A549-PDL1 tumor uptake (PET): 1 h postinjection of [^18F]PEG12-Tz
# [5] = Estimated human dosimetry
# Procedure, shortened: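 Male nude mice bearing A549-PDL1 xenografts were imaged by micro-PET/CT under 2–3% isoflurane on a heating pad, with OSEM reconstruction and %ID/g quantification. Pretargeted arm: atezolizumab-TCO 300 μg i.v., then 48 h later the 18F-tetrazine (3.7 MBq) i.v. Direct arm: [18F]Tz-TCO-atezolizumab 7.4 MBq/mouse i.v., imaged at 1, 2, 4, 6 and 8 h. Mouse data were extrapolated to human organ doses.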
substance,measurement,setting,value
"[^18F]Tz-TCO-atezolizumab: in vitro ligation product of [^18F]Tz with atezolizumab-TCO, directly labeled radioimmunoconjugate",cellular uptake,[1]; 30 min,3.76 % ID/10^6 cells
same,cellular uptake,[1]; 180 min,9.85 % ID/10^6 cells
same,internalization rate,[1]; 180 min,98.1%
same,Kd,[2],1.38 nM
[^18F]Tz-TCO-durvalumab: in vitro ligation product of [^18F]Tz with durvalumab-TCO,cellular uptake,[1]; 30 min,5.13 % ID/10^6 cells
same,cellular uptake,[1]; 180 min,8.40 % ID/10^6 cells
same,internalization rate,[1]; 180 min,73.2%
same,Kd,[2],2.39 nM
"atezolizumab pretargeted: pretargeting pair: atezolizumab-TCO injected first, [^18F]PEG12-Tz 24-72 h later, ligated in vivo",A549-PDL1 tumor uptake,[3]; 24 h after antibody-TCO 300 μg,1.16 ± 0.06 % ID/g
same,blood uptake,[3]; 24 h after antibody-TCO 300 μg,1.72 ± 0.09 % ID/g
same,bone uptake,[3]; 24 h after antibody-TCO 300 μg,0.38 ± 0.07 % ID/g
same,brain uptake,[3]; 24 h after antibody-TCO 300 μg,0.06 ± 0.01 % ID/g
same,gall bladder uptake,[3]; 24 h after antibody-TCO 300 μg,0.94 ± 0.11 % ID/g
same,heart uptake,[3]; 24 h after antibody-TCO 300 μg,0.93 ± 0.05 % ID/g
same,intestine uptake,[3]; 24 h after antibody-TCO 300 μg,0.51 ± 0.12 % ID/g
same,kidney uptake,[3]; 24 h after antibody-TCO 300 μg,2.04 ± 0.09 % ID/g
same,liver uptake,[3]; 24 h after antibody-TCO 300 μg,0.87 ± 0.08 % ID/g
same,lung uptake,[3]; 24 h after antibody-TCO 300 μg,1.78 ± 0.34 % ID/g
same,muscle uptake,[3]; 24 h after antibody-TCO 300 μg,0.26 ± 0.04 % ID/g
same,spleen uptake,[3]; 24 h after antibody-TCO 300 μg,0.71 ± 0.04 % ID/g
same,stomach uptake,[3]; 24 h after antibody-TCO 300 μg,0.40 ± 0.16 % ID/g
same,A549-PDL1 tumor uptake,[3]; 48 h after antibody-TCO 300 μg,1.65 ± 0.29 % ID/g
same,blood uptake,[3]; 48 h after antibody-TCO 300 μg,1.86 ± 0.15 % ID/g
same,bone uptake,[3]; 48 h after antibody-TCO 300 μg,0.28 ± 0.02 % ID/g
same,brain uptake,[3]; 48 h after antibody-TCO 300 μg,0.05 ± 0.01 % ID/g
same,gall bladder uptake,[3]; 48 h after antibody-TCO 300 μg,0.94 ± 0.24 % ID/g
same,heart uptake,[3]; 48 h after antibody-TCO 300 μg,1.02 ± 0.14 % ID/g
same,intestine uptake,[3]; 48 h after antibody-TCO 300 μg,0.62 ± 0.22 % ID/g
same,kidney uptake,[3]; 48 h after antibody-TCO 300 μg,2.82 ± 0.52 % ID/g
same,liver uptake,[3]; 48 h after antibody-TCO 300 μg,0.96 ± 0.18 % ID/g
same,lung uptake,[3]; 48 h after antibody-TCO 300 μg,1.65 ± 0.11 % ID/g
same,muscle uptake,[3]; 48 h after antibody-TCO 300 μg,0.31 ± 0.08 % ID/g
same,spleen uptake,[3]; 48 h after antibody-TCO 300 μg,0.71 ± 0.12 % ID/g
same,stomach uptake,[3]; 48 h after antibody-TCO 300 μg,0.37 ± 0.06 % ID/g
same,A549-PDL1 tumor uptake,[3]; 72 h after antibody-TCO 300 μg,0.90 ± 0.23 % ID/g
same,blood uptake,[3]; 72 h after antibody-TCO 300 μg,1.48 ± 0.50 % ID/g
same,bone uptake,[3]; 72 h after antibody-TCO 300 μg,0.38 ± 0.03 % ID/g
same,brain uptake,[3]; 72 h after antibody-TCO 300 μg,0.05 ± 0.01 % ID/g
same,gall bladder uptake,[3]; 72 h after antibody-TCO 300 μg,0.63 ± 0.21 % ID/g
same,heart uptake,[3]; 72 h after antibody-TCO 300 μg,0.74 ± 0.28 % ID/g
same,intestine uptake,[3]; 72 h after antibody-TCO 300 μg,0.55 ± 0.15 % ID/g
same,kidney uptake,[3]; 72 h after antibody-TCO 300 μg,2.22 ± 0.37 % ID/g
same,liver uptake,[3]; 72 h after antibody-TCO 300 μg,0.71 ± 0.16 % ID/g
same,lung uptake,[3]; 72 h after antibody-TCO 300 μg,0.92 ± 0.06 % ID/g
same,muscle uptake,[3]; 72 h after antibody-TCO 300 μg,0.29 ± 0.06 % ID/g
same,spleen uptake,[3]; 72 h after antibody-TCO 300 μg,0.81 ± 0.13 % ID/g
same,stomach uptake,[3]; 72 h after antibody-TCO 300 μg,0.32 ± 0.11 % ID/g
same,A549-PDL1 tumor uptake (PET),[4]; 24 h interval,0.79 ± 0.06 % ID/g
same,A549-PDL1 tumor uptake (PET),[4]; 48 h interval,0.94 ± 0.16 % ID/g
same,A549-PDL1 tumor uptake (PET),[4]; 72 h interval,0.41 ± 0.04 % ID/g
same,accumulation in A549-PDL1 tumors under blocking,[4]; co-injection of unmodified anti-PD-L1 antibody or unlabeled tetrazine,could be blocked
same,lowering of total effective dose versus [^18F]Tz-TCO-atezolizumab,[5]; estimated human,over 7.5 fold
same,effective internal radiation dose,"[5]; for men, as printed in main text",1.15 × 10^–3 μSv/MBq
"atezolizumab-TCO: atezolizumab (anti-PD-L1 antibody) modified with TCO-PEG4-NHS Ester, average 8 TCO per antibody",A549-PDL1 tumor uptake,[3]; 48 h after antibody-TCO 300 μg,1.65 ± 0.15 % ID/g
same,blood uptake,[3]; 48 h after antibody-TCO 300 μg,1.86 ± 0.15 % ID/g
same,lung uptake,[3]; 48 h after antibody-TCO 300 μg,1.65 ± 0.11 % ID/g
same,"uptake in other organs such as the liver, muscles, bones, and intestines",[3]; 48 h after atezolizumab-TCO,< 0.96 % ID/g
"durvalumab pretargeted: pretargeting pair: durvalumab-TCO injected first, [^18F]PEG12-Tz 24-72 h later, ligated in vivo",A549-PDL1 tumor uptake,[3]; 24 h after antibody-TCO 300 μg,2.52 ± 0.16 % ID/g
same,blood uptake,[3]; 24 h after antibody-TCO 300 μg,8.80 ± 0.50 % ID/g
same,bone uptake,[3]; 24 h after antibody-TCO 300 μg,1.16 ± 0.27 % ID/g
same,brain uptake,[3]; 24 h after antibody-TCO 300 μg,0.29 ± 0.07 % ID/g
same,gall bladder uptake,[3]; 24 h after antibody-TCO 300 μg,1.29 ± 0.08 % ID/g
same,heart uptake,[3]; 24 h after antibody-TCO 300 μg,2.66 ± 0.49 % ID/g
same,intestine uptake,[3]; 24 h after antibody-TCO 300 μg,0.54 ± 0.14 % ID/g
same,kidney uptake,[3]; 24 h after antibody-TCO 300 μg,3.12 ± 0.31 % ID/g
same,liver uptake,[3]; 24 h after antibody-TCO 300 μg,1.93 ± 0.59 % ID/g
same,lung uptake,[3]; 24 h after antibody-TCO 300 μg,7.06 ± 1.90 % ID/g
same,muscle uptake,[3]; 24 h after antibody-TCO 300 μg,0.72 ± 0.10 % ID/g
same,spleen uptake,[3]; 24 h after antibody-TCO 300 μg,1.27 ± 0.22 % ID/g
same,stomach uptake,[3]; 24 h after antibody-TCO 300 μg,0.50 ± 0.06 % ID/g
same,A549-PDL1 tumor uptake,[3]; 48 h after antibody-TCO 300 μg,1.91 ± 0.38 % ID/g
same,blood uptake,[3]; 48 h after antibody-TCO 300 μg,6.08 ± 1.82 % ID/g
same,bone uptake,[3]; 48 h after antibody-TCO 300 μg,0.98 ± 0.26 % ID/g
same,brain uptake,[3]; 48 h after antibody-TCO 300 μg,0.16 ± 0.04 % ID/g
same,gall bladder uptake,[3]; 48 h after antibody-TCO 300 μg,1.11 ± 0.35 % ID/g
same,heart uptake,[3]; 48 h after antibody-TCO 300 μg,1.57 ± 0.27 % ID/g
same,intestine uptake,[3]; 48 h after antibody-TCO 300 μg,0.40 ± 0.07 % ID/g
same,kidney uptake,[3]; 48 h after antibody-TCO 300 μg,2.68 ± 0.46 % ID/g
same,liver uptake,[3]; 48 h after antibody-TCO 300 μg,1.19 ± 0.23 % ID/g
same,lung uptake,[3]; 48 h after antibody-TCO 300 μg,3.19 ± 1.02 % ID/g
same,muscle uptake,[3]; 48 h after antibody-TCO 300 μg,0.56 ± 0.20 % ID/g
same,spleen uptake,[3]; 48 h after antibody-TCO 300 μg,0.48 ± 0.34 % ID/g
same,stomach uptake,[3]; 48 h after antibody-TCO 300 μg,0.33 ± 0.09 % ID/g
same,A549-PDL1 tumor uptake,[3]; 72 h after antibody-TCO 300 μg,1.60 ± 0.23 % ID/g
same,blood uptake,[3]; 72 h after antibody-TCO 300 μg,5.29 ± 0.50 % ID/g
same,bone uptake,[3]; 72 h after antibody-TCO 300 μg,0.53 ± 0.04 % ID/g
same,brain uptake,[3]; 72 h after antibody-TCO 300 μg,0.14 ± 0.01 % ID/g
same,gall bladder uptake,[3]; 72 h after antibody-TCO 300 μg,0.99 ± 0.22 % ID/g
same,heart uptake,[3]; 72 h after antibody-TCO 300 μg,1.40 ± 0.28 % ID/g
same,intestine uptake,[3]; 72 h after antibody-TCO 300 μg,0.51 ± 0.15 % ID/g
same,kidney uptake,[3]; 72 h after antibody-TCO 300 μg,2.27 ± 0.37 % ID/g
same,liver uptake,[3]; 72 h after antibody-TCO 300 μg,1.01 ± 0.16 % ID/g
same,lung uptake,[3]; 72 h after antibody-TCO 300 μg,2.01 ± 0.06 % ID/g
same,muscle uptake,[3]; 72 h after antibody-TCO 300 μg,0.43 ± 0.06 % ID/g
same,spleen uptake,[3]; 72 h after antibody-TCO 300 μg,0.62 ± 0.13 % ID/g
same,stomach uptake,[3]; 72 h after antibody-TCO 300 μg,0.75 ± 0.28 % ID/g
same,tumor/blood,[3]; 24 h after antibody-TCO 300 μg,0.29 ± 0.04
same,tumor/muscle,[3]; 24 h after antibody-TCO 300 μg,3.51 ± 0.75
same,tumor/blood,[3]; 48 h after antibody-TCO 300 μg,0.31 ± 0.07
same,tumor/muscle,[3]; 48 h after antibody-TCO 300 μg,3.39 ± 0.46
same,tumor/blood,[3]; 72 h after antibody-TCO 300 μg,0.30 ± 0.02
same,tumor/muscle,[3]; 72 h after antibody-TCO 300 μg,3.68 ± 0.98
"durvalumab-TCO: durvalumab (anti-PD-L1 antibody) modified with TCO-PEG4-NHS Ester, average 12 TCO per antibody",A549-PDL1 tumor uptake,[3]; 24 h after antibody-TCO 300 μg,2.52 ± 0.16 % ID/g
same,blood uptake,[3]; 24 h after antibody-TCO 300 μg,8.80 ± 0.50 % ID/g
same,lung uptake,[3]; 24 h after antibody-TCO 300 μg,7.06 ± 1.90 % ID/g
same,A549-PDL1 tumor uptake,[3]; 48 h after antibody-TCO 300 μg,1.91 ± 0.38 % ID/g
same,A549-PDL1 tumor uptake,[3]; 72 h after antibody-TCO 300 μg,1.60 ± 0.23 % ID/g
same,tumor/blood,[3]; 24 h after antibody-TCO 300 μg,0.29
same,tumor/muscle,[3]; 24 h after antibody-TCO 300 μg,3.51
